Test results taken from PubChem BioAssay.
Results filed as inconclusive are left out.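 How the source made its calls, unless noted: active means RAM network inhibition above 8.4% in each of two replicates, 3 SD over the compound average; inconclusive means above 8.4% inhibition in only one replicate; inactive means 8.4% inhibition or less in each replicate.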

Experiments:
[1] = OD615 S. cerevisiae growth inhibition, permissive medium, pilot counter-assay, permissive growth control for S. cerevisiae lifespan shortening project (AID 705;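 active means growth inhibition above 25% in both replicates, a cutoff set 3 SD above the mean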); conditions: OD615, 24 h, at 10 µM, active compounds read high
Method in brief: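 System: Engineered DeaD yeast | Buffer or medium: SC raffinose/galactose permissive medium | Doses: 10 µM single dose, 0.25% DMSO | Times: 24 h exposure, 30 °C | Measured by: OD615 turbidity read | Read-out: Yeast growth inhibition indicated by reduced 24 h OD615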

[2] = Restrictive medium S. cerevisiae growth inhibition, OD615, pilot screen of yeast lifespan reduction project, restrictive growth control (AID 706;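 active means growth inhibition above a set limit, 3 SD over mean compound inhibition, in both replicates, cut at about 43% in these data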;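 further: modified DeaD lifespan yeast strain shifted to restrictive glucose medium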); conditions: OD615, 48 h, at 10 µM, active compounds read high
Method in brief: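 Assay system: engineered S. cerevisiae DeaD strain; Buffer or medium: CSMM-D glucose medium; Dosing: 10 µM compound, 0.25% DMSO; Times: cell pre-growth 4 h, compound exposure 48 h, 30 °C; Detection: absorbance (optical density) measured at 615 nm.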

[3] = viability gain of MRP-1-high H69AR cells under doxorubicin, pilot screen, MRP-1 activator project, CellTiter-Glo, duplicate (AID 807;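 active means viability increase at or above a cutoff of the median across tested compounds plus 3 SD, cut at about 8.5% in these data, passing the limit was not always enough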;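 further: compound pretreatment 18-22 h then 72 h combined with doxorubicin; 0% = doxorubicin alone and 100% = vehicle without doxorubicin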); conditions: H69AR viability with doxorubicin, CellTiter-Glo luminescence; at 10 µM; active compounds read high
[4] = growth suppression of beta-catenin knockout HCT116, pilot screen, human colon tumor cells (AID 823;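 active means cell viability at or below a set limit in both duplicate runs, the limit being the all-compound median minus 4 SD, cut at about 23% in these data, passing the limit was not always enough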;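 further: 0% = wells killed by 20 µM Hyamine and 100% = untreated DMSO cell wells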); conditions: CellTiter-Glo, 60 h, at 10 µM, active compounds read low
[5] = growth suppression of PTEN-deleted HCT116, pilot screen, cell-based, HCT116 clonal line, CellTiter-Glo (AID 824;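 active means viability at or below 27.92% in each of two runs, the all-compound median minus 4 SD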;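 further: 0% = 20 µM Hyamine control and 100% = vehicle cell control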); conditions: 60 h, at 10 µM, active compounds read low
[6] = inhibitors of the yeast RAM network, pilot screen, dse1pr::URA3 reporter, 5-FOA selection (AID 869;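 active means inhibition over a set limit, the all-compound mean plus 3 SD, in both replicate runs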;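 further: 0% = DMSO wells with no growth and 100% = 10 µM 1-NA-PP1 with full growth; RAM network block rescues cells from 5-FOA so hits raise OD615 growth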); conditions: S. cerevisiae dse1pr::URA3 5-FOA growth, OD615, 2 d; at 10 µM; active compounds read high; strain carries analog-sensitive mutant Cbk1 kinase
[7] = RAM signaling pathway blockade in yeast – S. cerevisiae, Pdr1DBD-CYC8 efflux-inhibited sensitized strain, primary screen (AID 1298);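 further: 0% = DMSO untreated cells without growth and 100% = 10 µM 1-NA-PP1 full growth; higher means more yeast growth rescued from 5-FOA killing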; conditions: S. cerevisiae cbk1-as DSE1-URA3 strain, 5-FOA growth OD615, 2 d; at 50 µM; active compounds read high

CC1CCc2nn(CC(=O)Nc3c(F)cc(F)cc3Br)cc2C1 (configuration not stated)
inactive: growth inhibition [1] -5.22% | growth inhibition [2] -6.17% | viability increase [3] 2.17% | viability [4] 102% | viability [5] 90.3% | inhibition [6] 1.84% | RAM network inhibition [7] 1.57%

CCOC(=O)c1[nH]c2cc(OC)c(OC)cc2c1NC(=O)c1ccc2c(c1)OCO2
inactive: growth inhibition [1] -7.63% | growth inhibition [2] -10.9% | viability increase [3] -1.41% | viability [4] 102% | viability [5] 101% | inhibition [6] 2.13% | RAM network inhibition [7] 7.33%

CCOC(=O)N1CCN(CC(=O)c2ccc3c(c2)CCN3C(C)=O)CC1
inactive: growth inhibition [1] 0.355% | growth inhibition [2] -1.94% | viability increase [3] -1.31% | viability [4] 100% | viability [5] 96.6% | inhibition [6] 2.14% | RAM network inhibition [7] 6.23%

COC(=O)c1nc(NC(=O)C(C)(C)C)n[nH]1
inactive: growth inhibition [1] -9.88% | growth inhibition [2] -18.8% | viability increase [3] -3.77% | viability [4] 92.7% | viability [5] 89.8% | inhibition [6] 2.06% | RAM network inhibition [7] 0.47%

COC(=O)Cn1c(=NC(=O)C2CC2)sc2c(C)cc(C)cc21
inactive: growth inhibition [1] -12.3% | growth inhibition [2] -19% | viability increase [3] -2.07% | viability [4] 92.9% | viability [5] 91.4% | inhibition [6] 0.27% | RAM network inhibition [7] 4.34%

CCc1cc2c(=O)n(N)c(CCC(=O)O)nc2s1
inactive: growth inhibition [1] -14.9% | growth inhibition [2] -3.94% | viability increase [3] -1.37% | viability [4] 100% | viability [5] 96.1% | inhibition [6] 0.425% | RAM network inhibition [7] 8.13%

COC(=O)C1=C(C)NC(=O)NC1C1CC=CCC1 (configuration not stated)
inactive: growth inhibition [1] -13.7% | growth inhibition [2] -8.8% | viability increase [3] 0.06% | viability [4] 96.2% | viability [5] 95.5% | inhibition [6] 3.1% | RAM network inhibition [7] 6.9%

Nc1ccccc1SCc1cn2cccnc2n1
inactive: growth inhibition [1] 1.29% | growth inhibition [2] 12% | viability increase [3] -2.43% | viability [4] 109% | viability [5] 98% | inhibition [6] 2.13% | RAM network inhibition [7] 3.55%

CCCCC(=O)Nc1nc2c(OC)ccc(OC)c2s1
inactive: growth inhibition [1] -5.01% | growth inhibition [2] 1.46% | viability increase [3] -2.98% | viability [4] 97.5% | viability [5] 98.3% | inhibition [6] 0.87% | RAM network inhibition [7] 3.86%

Cn1c(/N=C/c2cccs2)nc2ccccc21
inactive: growth inhibition [1] -8.72% | growth inhibition [2] -5.94% | viability increase [3] -2.39% | viability [4] 93.9% | viability [5] 94.8% | inhibition [6] 2.46% | RAM network inhibition [7] 1.77%

CCc1ccccc1N1CC23C=CC(O2)C(C(=O)OCC(C)C)C3C1=O (configuration not stated)
inactive: growth inhibition [1] -14.3% | growth inhibition [2] -12.6% | viability increase [3] -0.48% | viability [4] 93.7% | viability [5] 89.6% | inhibition [6] 0.385% | RAM network inhibition [7] 0.42%

Cc1cc2cc(CNC(=O)Cc3cccs3)ccc2n1C
inactive: growth inhibition [1] -14.6% | growth inhibition [2] 3.17% | viability increase [3] -4.96% | viability [4] 74.9% | viability [5] 69% | inhibition [6] 3.38% | RAM network inhibition [7] 8.91%

CCOC(=O)N1CCN(C(=O)NC23CC4CC(CC(C4)C2)C3)CC1
inactive: growth inhibition [1] -2.78% | growth inhibition [2] -5.79% | viability increase [3] -2.4% | viability [4] 95.7% | viability [5] 92.1% | inhibition [6] 2.83% | RAM network inhibition [7] 3.57%

Cn1c(C(=O)N2CCN(c3ccccn3)CC2)cc2c(=O)n(C)c3ccccc3c21
inactive: growth inhibition [1] 2.93% | growth inhibition [2] 16.5% | viability increase [3] -2.39% | viability [4] 102% | viability [5] 97.4% | inhibition [6] 0.875% | RAM network inhibition [7] -0.81%

CCCc1nc2c(o1)CC(CC(C)SCC)CC2=O (configuration not stated)
inactive: growth inhibition [1] -7.34% | growth inhibition [2] -1.98% | viability increase [3] -0.4% | viability [4] 101% | viability [5] 98.8% | inhibition [6] 1.36% | RAM network inhibition [7] 5.75%

O=C(c1cc2c(ccc3ccccc32)oc1=O)N1CCN(CCO)CC1
inactive: growth inhibition [1] -9.81% | growth inhibition [2] -3.65% | viability increase [3] -2.23% | viability [4] 88.8% | viability [5] 93.7% | inhibition [6] 3.29% | RAM network inhibition [7] -1.69%

CCc1nnc(NC(=O)c2ccc(N3C(=O)CCC3=O)cc2)s1
inactive: growth inhibition [1] -9.63% | growth inhibition [2] -14.9% | viability increase [3] -1.98% | viability [4] 101% | viability [5] 94.7% | inhibition [6] 1.32% | RAM network inhibition [7] 2.48%

O=C(NCCCN1CCN(c2ccccc2F)CC1)C1CCC(=O)N1C1CCCC1 (configuration not stated)
inactive: growth inhibition [1] -13% | growth inhibition [2] -1.25% | viability increase [3] -2.46% | viability [4] 102% | viability [5] 93.6% | inhibition [6] 1.08% | RAM network inhibition [7] 5.85%

CCSc1nc2c(c(=O)[nH]1)C(C(C)C)C(C#N)=C(N)O2 (configuration not stated)
inactive: growth inhibition [1] -20.5% | growth inhibition [2] -13% | viability increase [3] -2.8% | viability [4] 106% | viability [5] 98.9% | inhibition [6] 0.63% | RAM network inhibition [7] 2.73%

CC12CC(NC(=O)N1CCc1ccccc1)c1ccccc1O2 (configuration not stated)
inactive: growth inhibition [1] -8.73% | growth inhibition [2] -25% | viability increase [3] -3.43% | viability [4] 74.9% | viability [5] 73.8% | inhibition [6] 1.45% | RAM network inhibition [7] 5.31%

CCn1c(-c2ccc(N)cc2)nc2ccccc21
inactive: growth inhibition [1] -7.32% | growth inhibition [2] 7.48% | viability increase [3] -3.43% | viability [4] 103% | viability [5] 83.5% | inhibition [6] 1.18% | RAM network inhibition [7] 0.72%

COc1ccc(C(=O)N2CCN(c3ccc(C)cc3C)CC2)cc1OC
inactive: growth inhibition [1] -12.4% | growth inhibition [2] -0.18% | viability increase [3] 3.24% | viability [4] 72.9% | viability [5] 85.7% | inhibition [6] 1.66% | RAM network inhibition [7] 2.92%

CCOC(=O)CSc1nc2ccccc2c(=O)[nH]1
inactive: growth inhibition [1] -13.4% | growth inhibition [2] -17.3% | viability increase [3] -0.36% | viability [4] 105% | viability [5] 100% | inhibition [6] 1.74% | RAM network inhibition [7] 3.03%

COCCn1c(CN2CC(C)CC(C)C2)nc2c1c(=O)n(C)c(=O)n2C (configuration not stated)
inactive: growth inhibition [1] 8.93% | growth inhibition [2] 9.36% | viability increase [3] 0.07% | viability [4] 90.4% | viability [5] 98.5% | inhibition [6] -0.14% | RAM network inhibition [7] -0.26%

CC1CCCC(NC(=O)CN(C)S(=O)(=O)c2cccc3cccnc23)C1C (configuration not stated)
inactive: growth inhibition [1] -10.9% | growth inhibition [2] -18.7% | viability increase [3] -3.62% | viability [4] 98.7% | viability [5] 88.4% | inhibition [6] 0.34% | RAM network inhibition [7] 3.61%

CC(=O)N1CCN(c2ccc(NCc3ccc(C)s3)cc2)CC1
inactive: growth inhibition [1] -5.79% | growth inhibition [2] 8.29% | viability increase [3] -2.32% | viability [4] 99% | viability [5] 95% | inhibition [6] 1.92% | RAM network inhibition [7] 7.94%

Cc1nc2ccc(N)cc2s1
inactive: growth inhibition [1] -15.7% | growth inhibition [2] -13.4% | viability increase [3] -2.73% | viability [4] 109% | viability [5] 112% | inhibition [6] 0.07% | RAM network inhibition [7] 1.25%

CCN1CCN(c2ncnc3c2sc(=S)n3-c2ccccc2)CC1
inactive: growth inhibition [1] 8.5% | growth inhibition [2] 11.5% | viability increase [3] -3.4% | viability [4] 85.4% | viability [5] 84.9% | inhibition [6] 1.73% | RAM network inhibition [7] -0.06%

Cc1nc2ncnn2c(C)c1Cc1ccc(Cl)cc1F
inactive: growth inhibition [1] -9.96% | growth inhibition [2] -18.8% | viability increase [3] -1.72% | viability [4] 95.7% | viability [5] 92.2% | inhibition [6] 0.26% | RAM network inhibition [7] 6.16%

CCOc1ccccc1NC(=O)CN(c1cc(C)cc(C)c1)S(=O)(=O)c1c(C)noc1C
inactive: growth inhibition [1] -22.6% | growth inhibition [2] -12.1% | viability increase [3] -1.39% | viability [4] 106% | viability [5] 95.1% | inhibition [6] 1.51% | RAM network inhibition [7] 1.81%

CCN1CCN(Cc2nc3c(c(=O)n(C)c(=O)n3C)n2Cc2ccccc2Cl)CC1
inactive: growth inhibition [1] -8.38% | growth inhibition [2] -13.4% | viability increase [3] -3.38% | viability [4] 91.7% | viability [5] 91.6% | inhibition [6] 1.17% | RAM network inhibition [7] 0.71%

CC(=Nc1ccc(C)c(C)c1)C1=C(O)CSC1=O
inactive: growth inhibition [1] 1.08% | growth inhibition [2] -8.17% | viability increase [3] -2.54% | viability [4] 98.1% | viability [5] 90.3% | inhibition [6] 1.67% | RAM network inhibition [7] 4.33%

CC(C)C(=O)Nc1c(C(=O)c2ccc(F)cc2)oc2ccccc12
inactive: growth inhibition [1] -8.13% | growth inhibition [2] -2.55% | viability increase [3] 0.04% | viability [4] 105% | viability [5] 91.2% | inhibition [6] 1.55% | RAM network inhibition [7] 1.81%

CCOCCn1c(N(C)Cc2ccccc2)nc2c1c(=O)[nH]c(=O)n2C
inactive: growth inhibition [1] -10.9% | growth inhibition [2] -6.11% | viability increase [3] 0.04% | viability [4] 101% | viability [5] 95.6% | inhibition [6] 0.985% | RAM network inhibition [7] 5.77%

Cc1n[nH]c(C)c1S(=O)(=O)N(CC(=O)NC1CCCC1)c1ccc(C(C)C)cc1
inactive: growth inhibition [1] -7.41% | growth inhibition [2] 9.02% | viability increase [3] -3.3% | viability [4] 80.3% | viability [5] 76.9% | inhibition [6] 0.63% | RAM network inhibition [7] 3.37%

O=C(COc1ccc(S(=O)(=O)NC2CCCCC2)cc1)Nc1ccc2c(c1)OCCO2
inactive: growth inhibition [1] -2.47% | growth inhibition [2] 4.23% | viability increase [3] -2.05% | viability [4] 84% | viability [5] 70.8% | inhibition [6] 2.25% | RAM network inhibition [7] 5.01%
